We go through 25 molecules from ChEMBL document CHEMBL1629500, “Synthesis and anticonvulsant activity of N-3-arylamide substituted 5,5-cyclopropanespirohydantoin derivatives” (Eur J Med Chem, 2010).

Data set [1] relates to Mus musculus. As to the kind of experiment: Anticonvulsant activity in ip dosed mouse assessed as inhibition of PTZ-induced clonic seizure after 4 hrs. The data set is classed as functional. The following applies: for minimal effective dose: read-out: MED. The method in brief: (§1)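 Male Kunming mice were dosed ip with the compound suspended in 0.5% methylcellulose at 30, 100 and 300 mg/kg, one to four mice per dose. Pentylenetetrazole in 0.9% saline was given subcutaneously at 0.5 h and 4.0 h. Protection meant no threshold seizure, i.e. no single clonic spasm episode lasting at least 5 s. The minimal dose active in half or more of the mice was recorded.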

For data set [2], the system named is Mus musculus. The data set can be described thus: Anticonvulsant activity in ip dosed mouse assessed as inhibition of maximum electric shock-induced hind limb tonic extension after 0.5 hrs. The data set is classed as functional. The note with it: Hindlimb; for minimal effective dose: read-out: MED. The method in brief: (§2)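 Male Kunming mice received the compound ip as a suspension in 0.5% methylcellulose at 30, 100 and 300 mg/kg, one to four mice per dose. At 0.5 h and 4.0 h, a 60-Hz, 50-mA current was given through corneal electrodes for 0.25 s. Absence of hindlimb tonic extension counted as protection. The minimal dose protecting half or more of the mice was recorded.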

For data set [3], the system named is Mus musculus. As to the kind of experiment: Anticonvulsant activity in ip dosed mouse assessed as inhibition of maximum electric shock-induced hind limb tonic extension after 4 hrs. The data set is classed as functional. The note with it: Hindlimb; for minimal effective dose: read-out: MED. An outline of the steps:
as §2

For data set [4], the system named is Mus musculus. As to the kind of experiment: Neurotoxicity against ip dosed mouse by rotarod test after 0.5 hrs. The data set is classed as toxicity, organism-based. The following applies: in vivo. An outline of the steps:
(§3)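 Mice were trained on a 1-in. knurled rod turning at 6 rpm, then given 30, 100 or 300 mg/kg ip as a suspension in 0.5% methylcellulose. They were tested at 0.5 h and 4.0 h. Neurotoxicity meant failure to keep balance on the rod for at least 1 min in each of four trials. The minimal dose affecting half or more of the mice was recorded.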

For data set [5], the system named is Mus musculus. The data set can be described thus: Anticonvulsant activity in ip dosed mouse assessed as inhibition of PTZ-induced clonic seizure after 0.5 hrs. The data set is classed as functional. The following applies: for minimal effective dose: read-out: MED. The method in brief:
as §1

For data set [6], the system named is Mus musculus. The data set can be described thus: Neurotoxicity against ip dosed mouse by rotarod test after 4 hrs. The data set is classed as toxicity, organism-based. The following applies: in vivo. An outline of the steps: as §3
In data set [7] the test system is Mus musculus. As to the kind of experiment: Anticonvulsant activity in ip dosed mouse assessed as inhibition of PTZ-induced clonic seizure. The data set is classed as functional. An outline of the steps:
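Male Kunming mice (20 ± 2.0 g) were used. Test drug was given ip to groups of 10 mice over a range of doses until at least three points fell between 10% and 90% seizure protection or minimal neurotoxicity. […] Neurotoxicity was scored on the rotorod 30 min after dosing. PI = TD50/ED50.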

The subject of data set [8] is Mus musculus. The data set can be described thus: Anticonvulsant activity in ip dosed mouse assessed as inhibition of maximum electric shock-induced hind limb tonic extension. The following applies: Hindlimb. The data set is classed as functional.
The subject of data set [9] is Mus musculus. The data set can be described thus: Protective index, ratio of TD50 for mouse to ED50 for inhibition of subcutaneous pentylenetetrazole-induced seizure in mouse. The data set is classed as functional.
The nature of data set [10]: Toxicity against ip dosed mouse. The data set is classed as organism-based. The following applies: in vivo.
The species named for data set [11] is Mus musculus. As to the kind of experiment: Protective index, ratio of TD50 for mouse to ED50 for inhibition of maximal electroshock-induced seizure in mouse. The data set is classed as functional.

Calls of active or inactive are those of the source. Some results are limits rather than exact numbers.

Take `CN(C)c1ccc(C(=O)NN2C(=O)NC3(CC3(C)C)C2=O)cc1` (stereo not drawn): the outcome in [1] was inactive. Also, the minimal effective dose in data set [2] stood at 300 mg/kg; in data set [3], 300 mg/kg; in data set [5], 100 mg/kg. Also, the Activity result in data set [4] and in data set [6] was “Not Active” in each case.
In the case of `CC1(C)CC12NC(=O)N(NC(=O)c1ccc(Cl)cc1)C2=O` (stereo not drawn), the result in data set [1] was inactive. In addition, the minimal effective dose was 100 mg/kg in data set [2], 300 mg/kg in data set [3] and 300 mg/kg in [5]. Also, the Activity entry in [4] and in data set [6] was “Not Active” throughout.
Turning to `COc1ccc(C(=O)NN2C(=O)NC3(CC3(C)C)C2=O)cc1` (stereo not drawn), the outcome in data set [1], in data set [3] and in data set [5] was inactive. For the same molecule, the minimal effective dose in data set [2] turned out to be 100 mg/kg. The Activity entry in data set [4] is reported as “Not Active”. The molecule also displayed an MED in data set [6] of 300 mg/kg.
For the molecule `Cc1cccc(C(=O)NN2C(=O)NC3(CC3(C)C)C2=O)c1` (stereo not drawn), the result in data set [1], in [3] and in data set [5] was inactive. In data set [2], the minimal effective dose was 100 mg/kg. The Activity result in data set [4] and in data set [6] was “Not Active” each time.
In the case of `CCC1(c2ccccc2)C(=O)NC(=O)NC1=O` [PHENOBARBITAL], the ED50 in [7] was 13.2 mg/kg; in [8], 21.8 mg/kg.
For the molecule `COc1cc(C(=O)NN2C(=O)NC3(CC3(C)C)C2=O)cc(OC)c1OC` (stereo not drawn), the result in [1], in data set [3] and in [5] was inactive. The minimal effective dose in [2] worked out at 300 mg/kg. The MED was found to be 100 mg/kg in [4] and 300 mg/kg in data set [6].
On to `O=C1NC(=O)C(c2ccccc2)(c2ccccc2)N1` [PHENYTOIN], for which the result in [1] and in data set [5] was inactive. Also, the minimal effective dose in data set [2] and in [3] was 30 mg/kg in each case. In addition, the MED in data set [4] and in [6] was 100 mg/kg throughout. Besides, the ED50 in [7] was > 300 mg/kg.
As to `NC(=O)N1c2ccccc2C=Cc2ccccc21` [CARBAMAZEPINE], the 50% effective dose (ED50) in data set [7] is > 100 mg/kg; in [8], 8.8 mg/kg.
Take `CCCC(CCC)C(=O)[O-].[Na+]` [VALPROATE SODIUM]: the ED50 in [7] came out at 149 mg/kg.
Regarding `Cc1ccc(C(=O)NN2C(=O)NC3(CC3(C)C)C2=O)cc1` (stereo not drawn), the minimal effective dose in data set [1] came out at 300 mg/kg; in data set [2], 100 mg/kg. The outcome in data set [3] and in [5] was inactive. Moreover, the Activity result in data set [4] was “Not Active”. In data set [6], this molecule showed an MED of 300 mg/kg.
On to `CC1(C)CC12NC(=O)N(NC(=O)c1ccccc1)C2=O` (stereo not drawn), for which the outcome in [1] and in [3] was inactive. Besides, the minimal effective dose in [2] and in [5] was 300 mg/kg each time. In data set [4], this molecule gave an MED of 300 mg/kg. Also, in data set [6], the Activity entry is listed as “Not Active”.
In the case of `CC1(C)CC12NC(=O)N(NC(=O)c1cccs1)C2=O` (stereo not drawn), the outcome in data set [1], in [2] and in data set [5] was inactive. In data set [3], the minimal effective dose was 300 mg/kg. Moreover, the figures for the MED in [4] and in data set [6] were 100 mg/kg and 300 mg/kg, respectively.
`CC1(C)CC12NC(=O)N(N1C(=O)c3ccccc3C1=O)C2=O` (stereo not drawn): the minimal effective dose in [1] is 300 mg/kg; in data set [2], 30 mg/kg; in [3], 100 mg/kg; in data set [5], 300 mg/kg. For the same molecule, the Activity entry in data set [4] and in data set [6] was “Not Active” in each case. The ED50 is 137 mg/kg in data set [7] and 13.7 mg/kg in data set [8]. Also, the Ratio in data set [9] was found to be 2.8; in data set [11], 17.8. The molecule further registered a TD50 in [10] of 387 mg/kg.
`CC(C)(C)c1ccc(C(=O)NN2C(=O)NC3(CC3(C)C)C2=O)cc1` (stereo not drawn): the result in data set [1] was inactive. The minimal effective dose was determined as 30 mg/kg in data set [2], 100 mg/kg in data set [3] and 100 mg/kg in data set [5]. In addition, the Activity entry in [4] and in data set [6] was “Not Active” each time. Besides, the figures for the ED50 in data set [7] and in data set [8] were 208 mg/kg and 25.3 mg/kg, respectively. For the same molecule, the values for the Ratio in [9] and in data set [11] were 1.8 and 15.5, respectively. For the same molecule, in [10], the TD50 was found to be 382 mg/kg.
Regarding `CC1(C)CC12NC(=O)N(NC(=O)c1ccccc1F)C2=O` (stereo not drawn), the outcome in data set [1], in [3] and in data set [5] was inactive. In addition, the minimal effective dose in data set [2] was determined as 100 mg/kg. Moreover, the Activity entry in data set [4] is recorded as “Not Active”. In addition, the MED in [6] stood at 300 mg/kg.
As for `CC1(C)CC12NC(=O)N(NC(=O)c1ccncc1)C2=O` (stereo not drawn), the outcome in data set [1], in data set [2] and in data set [5] was inactive. Moreover, the minimal effective dose in [3] amounted to 300 mg/kg. For the same molecule, the MED is 100 mg/kg in [4] and 300 mg/kg in [6].
Turning to `CCC1(C)CC(=O)NC1=O` (stereo not drawn) [ETHOSUXIMIDE], the minimal effective dose in data set [1] came to 300 mg/kg; in data set [5], 100 mg/kg. In addition, the outcome in [2] and in data set [3] was inactive. Moreover, the Activity entry in data set [4] and in [6] was “Not Active” each time.
As to `CC1(C)CC12NC(=O)N(NC(=O)c1ccco1)C2=O` (stereo not drawn), the result in data set [1], in data set [2] and in data set [5] was inactive. Also, the minimal effective dose in data set [3] amounted to 300 mg/kg. Besides, the MED in [4] turned out to be 100 mg/kg; in data set [6], 300 mg/kg.
Take `CC1(C)CC12NC(=O)N(NC(=O)c1ccc(Br)cc1)C2=O` (stereo not drawn): the minimal effective dose in [1], in data set [2] and in [3] was 300 mg/kg in each case. Besides, the MED in data set [4] and in [6] was 300 mg/kg each time. For the same molecule, in data set [5], the result was inactive.
As for `COc1ccc(C(=O)NN2C(=O)NC3(CC3(C)C)C2=O)cc1OC` (stereo not drawn), the minimal effective dose in data set [1], in data set [2] and in data set [3] was 300 mg/kg throughout. Also, the Activity result in data set [4] is recorded as “Not Active”. Moreover, the result in data set [5] was inactive. In addition, the MED in data set [6] came to 300 mg/kg.
On to `CC1(C)CC12NC(=O)N(NC(=O)c1ccccc1Cl)C2=O` (stereo not drawn), for which the result in data set [1] and in data set [3] was inactive. The minimal effective dose in data set [2] and in data set [5] was 300 mg/kg each time. Further, the Activity result in data set [4] was “Not Active”. Further, in [6], the MED came to 300 mg/kg.
As for `CC1(C)CC12NC(=O)N(NC(=O)c1ccc(F)cc1)C2=O` (stereo not drawn), the result in data set [1] was inactive. The results for the minimal effective dose in [2], in data set [3] and in data set [5] were 100 mg/kg, 300 mg/kg and 300 mg/kg, respectively. For the same molecule, in data set [4], the Activity entry is “Not Active”. This molecule displayed an MED in data set [6] of 300 mg/kg.
Take `CC1(C)CC12NC(=O)N(NC(=O)c1cccnc1)C2=O` (stereo not drawn): the outcome in [1], in data set [2] and in data set [5] was inactive. The minimal effective dose in data set [3] stood at 300 mg/kg. The MED in [4] amounted to 100 mg/kg; in data set [6] it was 300 mg/kg.
On to `CC1(C)CC12NC(=O)N(NC(=O)c1ccc([N+](=O)[O-])cc1)C2=O` (stereo not drawn), for which the result in data set [1] was inactive. For the same molecule, the minimal effective dose in data set [2], in data set [3] and in data set [5] was 300 mg/kg throughout. In addition, the Activity entry in data set [4] and in data set [6] was “Not Active” in each case.
`CC1(C)CC12NC(=O)N(NC(=O)c1ccc(C(F)(F)F)cc1)C2=O` (stereo not drawn): the minimal effective dose was determined as 300 mg/kg in data set [1], 30 mg/kg in [2], 30 mg/kg in [3] and 300 mg/kg in data set [5]. Moreover, the Activity entry in [4] and in [6] was “Not Active” in each case. Moreover, the ED50 in data set [7] came to 62.1 mg/kg; in data set [8], 9.2 mg/kg. Besides, the Ratio is on record as 6.7 in [9] and 45.8 in data set [11]. In data set [10], this molecule displayed a TD50 of 422 mg/kg.
